# Test results from ChEMBL document CHEMBL1629645 (Antimicrob Agents Chemother, 2009).
# Experiments:
# [1] = AUC (0 to 24 hrs) in cage fluid of Albino guiena pig at 10 mg/kg, ip; type: ADME, organism-based, Cavia porcellus; parameters: time < 24 hr, dose 10 mg/kg, route intraperitoneal; conditions: guinea pig
# [2] = Half life in cage fluid of Albino guiena pig at 10 mg/kg, ip; type: ADME, organism-based, Cavia porcellus; parameters: dose 10 mg/kg, route intraperitoneal; conditions: guinea pig, in vivo
# [3] = Tmax in cage fluid of Albino guiena pig at 10 mg/kg, ip; type: ADME, organism-based, Cavia porcellus; parameters: dose 10 mg/kg, route intraperitoneal; conditions: guinea pig
# [4] = Cmin in cage fluid of Albino guiena pig at 10 mg/kg, ip after 12 hrs; type: ADME, organism-based, Cavia porcellus; parameters: dose 10 mg/kg, route intraperitoneal; conditions: guinea pig, read-out: Cmin
# [5] = Cmax in cage fluid of Albino guiena pig at 10 mg/kg, ip after 12 hrs; type: ADME, organism-based, Cavia porcellus, Interstitial fluid; parameters: dose 10 mg/kg, route intraperitoneal; conditions: guinea pig
# Staphylococcus aureus [6] = assay: Antibacterial activity against methicillin-resistant Staphylococcus aureus ATCC 43300 during stationary growth phase by macrodilution method; type: functional
# Staphylococcus aureus [7] = assay: Antibacterial activity against methicillin-resistant Staphylococcus aureus ATCC 43300 during logarithmic growth phase by macrodilution method; type: functional
# Staphylococcus aureus [8] = assay: Antibacterial activity against methicillin-resistant Staphylococcus aureus ATCC 43300 by macrodilution method; type: functional
# Outline: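 Broth macrodilution MIC in Mueller-Hinton broth per CLSI. Inoculum 1 × 10^5 to 5 × 10^5 CFU/ml. Ten twofold drug dilutions, 18 h at 37°C without shaking. MIC is the lowest concentration with no visible growth. Triplicate.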
smiles,measurement,setting,value
C[C@H]1COc2c(N3CCN(C)CC3)c(F)cc3c(=O)c(C(=O)O)cn1c23.C[C@H]1COc2c(N3CCN(C)CC3)c(F)cc3c(=O)c(C(=O)O)cn1c23.O [LEVOFLOXACIN],AUC(0-t) at 24 h,[1],6100 ng·h/mL
same,t1/2,[2],4.2 h
same,Tmax,[3],2.5 h
same,concentration at 12 h,[4],300 ng/mL
same,Cmax,[5],1500 ng/mL
same,MBC,Staphylococcus aureus [6],> 20 µg/mL
same,MBC,Staphylococcus aureus [7],0.63 µg/mL
same,MIC,Staphylococcus aureus [8],0.16 µg/mL
